Assay results: ChEMBL document CHEMBL3414445, “Blood-brain barrier permeable anticholinesterase aurones: synthesis, structure-activity relationship, and drug-like properties” (Eur J Med Chem, 2015)

Experiments:
[1] = Stability in Sprague-Dawley rat liver microsomes assessed as parent compound remaining at 2 uM measured 10 mins after microsomal reactions termination at pH 7.4 pre-incubated in presence of NADPH regenerating system by LC-MS method; assay type: ADME; settings: read-out: Stability
Method in brief: (§1)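 Compound added (2 µM final, from DMSO stock), 37 °C; time-0 aliquot and reaction quenched with ice-cold acetonitrile (acetaminophen internal standard) at 10 min, or 30 min for some compounds. Single time-point design; LC-MS (Q-Tof) analysis.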

[2] = Half life in Sprague-Dawley rat liver microsomes at 2 uM at pH 7.4 pre-incubated in presence of NADPH regenerating system measured 10 mins after microsomal reactions termination by LC-MS method; assay type: ADME; method in brief: as §1
[3] = Selectivity index, ratio of IC50 for equine serum butyrylcholine esterase to IC50 for electric eel AChE
Acetylcholinesterase = Acetylcholinesterase (Electrophorus electricus, UniProt O42275); test: Inhibition of electric eel AChE incubated for 15 mins using […] substrate by colorimetric Ellman's method
Cholinesterase = Cholinesterase (Equus caballus, UniProt P81908); test: Inhibition of equine serum butyrylcholine esterase incubated for 15 mins using S-butyrylthiocholine chloride substrate by colorimetric Ellman's method
in vitro = settings: PAMPA, pH 7.4
[4] = Retention time of the compound by HPLC-UV method; assay type: physicochemical
[5] = Half life in Sprague-Dawley rat liver microsomes at 2 uM at pH 7.4 pre-incubated in presence of NADPH regenerating system measured 30 mins after microsomal reactions termination by LC-MS method; assay type: ADME
[6] = Stability in Sprague-Dawley rat liver microsomes assessed as parent compound remaining at 2 uM measured 30 mins after microsomal reactions termination at pH 7.4 pre-incubated in presence of NADPH regenerating system by LC-MS method; assay type: ADME; settings: read-out: Stability
Liver microsome [7] = test: Drug metabolism in Sprague-Dawley rat liver microsomes assessed as formation of monohydroxylated metabolite at 2 uM at pH 7.4 pre-incubated in presence of NADPH regenerating system measured after 10 to 30 mins by LC-MS method; assay type: ADME; settings: pH 7.4, 2 µM; method in brief: as §1
Liver microsome [8] = test: Drug metabolism in Sprague-Dawley rat liver microsomes assessed as formation of desmethylated metabolite at 2 uM at pH 7.4 pre-incubated in presence of NADPH regenerating system measured after 10 to 30 mins by LC-MS method; assay type: ADME; settings: pH 7.4, 2 µM; method in brief: as §1

Sequence of Acetylcholinesterase (O42275 whole entry): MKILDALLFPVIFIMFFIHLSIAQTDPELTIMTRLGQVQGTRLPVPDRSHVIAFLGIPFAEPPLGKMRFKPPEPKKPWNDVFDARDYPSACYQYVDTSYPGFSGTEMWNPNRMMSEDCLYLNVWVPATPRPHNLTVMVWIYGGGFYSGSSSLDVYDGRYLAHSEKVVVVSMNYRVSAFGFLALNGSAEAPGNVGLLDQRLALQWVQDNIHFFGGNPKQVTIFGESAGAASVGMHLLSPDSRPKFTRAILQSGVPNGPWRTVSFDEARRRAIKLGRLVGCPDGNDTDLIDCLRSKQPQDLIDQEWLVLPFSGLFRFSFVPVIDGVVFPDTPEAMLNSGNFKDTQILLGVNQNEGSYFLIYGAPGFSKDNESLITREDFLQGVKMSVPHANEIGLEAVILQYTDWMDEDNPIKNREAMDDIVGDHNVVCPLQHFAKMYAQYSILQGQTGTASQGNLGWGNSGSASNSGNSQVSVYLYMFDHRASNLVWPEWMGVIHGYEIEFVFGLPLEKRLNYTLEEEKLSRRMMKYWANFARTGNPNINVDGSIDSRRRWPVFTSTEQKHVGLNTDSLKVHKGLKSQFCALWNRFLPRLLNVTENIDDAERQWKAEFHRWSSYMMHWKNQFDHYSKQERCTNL
Sequence of Cholinesterase (P81908 whole entry): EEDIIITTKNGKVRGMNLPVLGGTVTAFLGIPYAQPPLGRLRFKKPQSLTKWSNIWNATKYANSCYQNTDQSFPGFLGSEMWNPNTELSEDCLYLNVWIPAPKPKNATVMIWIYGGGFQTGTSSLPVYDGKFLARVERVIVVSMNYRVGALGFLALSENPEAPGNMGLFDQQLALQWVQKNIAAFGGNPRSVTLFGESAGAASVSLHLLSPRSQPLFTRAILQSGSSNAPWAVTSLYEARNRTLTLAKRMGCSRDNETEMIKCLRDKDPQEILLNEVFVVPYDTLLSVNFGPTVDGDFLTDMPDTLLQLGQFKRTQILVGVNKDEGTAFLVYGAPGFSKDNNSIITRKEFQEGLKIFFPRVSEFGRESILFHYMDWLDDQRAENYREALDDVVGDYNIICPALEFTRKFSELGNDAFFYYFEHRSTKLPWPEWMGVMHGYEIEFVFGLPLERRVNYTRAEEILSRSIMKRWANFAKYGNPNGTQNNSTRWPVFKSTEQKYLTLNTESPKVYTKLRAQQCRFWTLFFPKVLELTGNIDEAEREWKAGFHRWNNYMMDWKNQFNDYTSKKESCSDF

Row | Compound | Ratio IC50 [3] | IC50 (Acetylcholinesterase) | IC50 (Cholinesterase) | other results
1 | COc1ccc2c(c1)O/C(=C\c1ccc(OCCN3CCCCC3)c(Cl)c1)C2=O | 49.4 | 0.16 µM | 7.9 µM | remaining at 10 min, 2 µM [1]: 59.5%; half-life at 2 µM [2]: 13.4 min; Retention_time: 3.4 min; Papp (in vitro): 12.2 ×10⁻⁶ cm/s
2 | COc1ccc2c(c1)O/C(=C\c1ccncc1)C2=O | – | > 100 µM | > 100 µM | –
3 | COc1ccc(/C=C2\Oc3cc(OC)ccc3C2=O)cc1 | – | > 100 µM | > 100 µM | remaining at 10 min, 2 µM [1]: 41.4%; half-life at 2 µM [2]: 7.9 min; Retention_time: 3.9 min; Papp (in vitro): 9.8 ×10⁻⁶ cm/s
4 | CCN(CC)C(=O)Oc1ccc2c(c1)O/C(=C\c1ccc(OCCN(C)C)cc1)C2=O | 1.78 | 5.44 µM | 9.69 µM | –
5 | O=C1/C(=C/c2ccncc2)Oc2cc(O)ccc21 | – | > 100 µM | > 100 µM | –
6 | COc1ccc2c(c1)O/C(=C\c1ccc(OCCCN(C)C)cc1Cl)C2=O | 2.26 | 15.1 µM | 34.1 µM | –
7 | CCN(CC)c1ccc(/C=C2\Oc3cc(O)ccc3C2=O)cc1 | – | > 100 µM | > 100 µM | –
8 | COc1ccc(/C=C2\Oc3cc(OCCCN(C)C)ccc3C2=O)cc1 | 1.99 | 15.7 µM | 31.2 µM | –
9 | COc1ccc2c(c1)O/C(=C\c1ccc(OCCN(C)C)c(Cl)c1)C2=O | 8.35 | 1.33 µM | 11.1 µM | –
10 | C[C@]12CC[C@H]3[C@@H](CCC4=CC(=O)CC[C@@]43C)[C@@H]1CC[C@@H]2O [TESTOSTERONE] | – | – | – | remaining at 10 min, 2 µM [1]: < 0.001%; half-life at 2 µM [2]: 0.48 min
11 | O=C1/C(=C/c2ccc(OCCN3CCCC3)c(Cl)c2)Oc2cc(O)ccc21 | 34.3 | 0.289 µM | 9.92 µM | –
12 | COc1ccc2c(c1)O/C(=C\c1ccc(OCCCN(C)C)cc1)C2=O | 12.5 | 2.44 µM | 30.4 µM | –
13 | Cn1c(=O)c2[nH]cnc2n(C)c1=O.O [THEOPHYLLINE] | – | – | – | Retention_time [4]: 3.4 min
14 | COc1cc(/C=C2\Oc3cc(OCCN4CCCC4)ccc3C2=O)cc(OC)c1OC | 18.2 | 0.643 µM | 11.7 µM | –
15 | CN(C)CCCOc1ccc(/C=C2\Oc3cc(O)ccc3C2=O)cc1 | – | 7.9 µM | > 100 µM | –
16 | O=C1/C(=C/c2ccc(OCCN3CCCC3)cc2Cl)Oc2cc(O)ccc21 | 9.89 | 0.878 µM | 8.68 µM | –
17 | COc1ccc(/C=C2\Oc3cc(O)ccc3C2=O)cc1 | – | > 100 µM | > 100 µM | –
18 | CCN(CC)C(=O)Oc1ccc2c(c1)O/C(=C\c1ccc(OCCN3CCCC3)cc1)C2=O | 9.5 | 0.779 µM | 7.4 µM | –
19 | COc1ccc2c(c1)O/C(=C\c1ccc(OCCN3CCCCC3)cc1Cl)C2=O | 22.2 | 0.513 µM | 11.4 µM | –
20 | O=C1/C(=C/c2ccc(OCCN3CCCCC3)cc2)Oc2cc(O)ccc21 | – | 2.23 µM | > 100 µM | Retention_time: 3.6 min; Papp (in vitro): 10 ×10⁻⁶ cm/s
21 | CN(C)c1ccc(/C=C2\Oc3cc(O)ccc3C2=O)cc1 | – | > 100 µM | > 100 µM | –
22 | CCN(CC)C(=O)Oc1ccc2c(c1)O/C(=C\c1ccc(N(CC)CC)cc1)C2=O | – | > 100 µM | > 100 µM | –
23 | COc1ccc(/C=C2\Oc3cc(OCCN(C)C)ccc3C2=O)cc1 | 2.1 | 12 µM | 25.3 µM | –

Row | Compound | Ratio IC50 [3] | IC50 (Acetylcholinesterase) | IC50 (Cholinesterase) | other results
24 | CCN(CC)c1ccc(/C=C2\Oc3cc(OC)ccc3C2=O)cc1 | – | > 100 µM | > 100 µM | –
25 | O=C1/C(=C/c2ccc(OCCN3CCCC3)cc2)Oc2cc(O)ccc21 | – | 3.24 µM | > 100 µM | –
26 | COc1ccc2c(c1)O/C(=C\c1ccc(OCCN(C)C)cc1)C2=O | 13.1 | 1.97 µM | 25.9 µM | –
27 | CCN(CC)C(=O)Oc1ccc2c(c1)O/C(=C\c1ccc(OC)cc1)C2=O | – | > 100 µM | 12.7 µM | –
28 | CN(C)CCOc1ccc(/C=C2\Oc3cc(O)ccc3C2=O)cc1 | – | 5.52 µM | > 100 µM | –
29 | CCN(CC)C(=O)Oc1ccc2c(c1)O/C(=C\c1ccc(OCCN3CCCCC3)cc1)C2=O | 11 | 0.652 µM | 7.17 µM | remaining at 10 min, 2 µM [1]: 44.3%; half-life at 2 µM [2]: 8.5 min; Retention_time: 4.2 min; Papp (in vitro): 16.1 ×10⁻⁶ cm/s
30 | COc1cc(/C=C2\Oc3cc(OCCN(C)C)ccc3C2=O)cc(OC)c1OC | 4.26 | 15.6 µM | 66.4 µM | –
31 | COc1ccc2c(c1)O/C(=C\c1ccc(OCCCN(C)C)c(Cl)c1)C2=O | 13.4 | 1.61 µM | 21.6 µM | –
32 | CCN(CC)C(=O)Oc1ccc(/C=C2\Oc3cc(OC)ccc3C2=O)cc1 | – | 10.9 µM | > 100 µM | –
33 | COc1cc2c(cc1OC)C(=O)C(CC1CCN(Cc3ccccc3)CC1)C2 (stereo not given) [DONEPEZIL] | – | – | – | half-life at 2 µM [5]: 76.5 min; remaining at 0.5 h, 2 µM [6]: 76.2%
34 | COc1cc(/C=C2\Oc3cc(OCCCN(C)C)ccc3C2=O)cc(OC)c1OC | – | 9.88 µM | > 100 µM | –
35 | COc1ccc2c(c1)O/C(=C\c1ccc(OCCN3CCCC3)cc1)C2=O | 18.7 | 0.545 µM | 10.2 µM | remaining at 10 min, 2 µM [1]: 25.3%; Drug metabolism (Liver microsome [7]): metabolite_detected; half-life at 2 µM [2]: 5.1 min; Retention_time: 3.6 min; Papp (in vitro): 24.7 ×10⁻⁶ cm/s
36 | COc1ccc2c(c1)O/C(=C\c1ccc(N(C)C)cc1)C2=O | 0.63 | 50.3 µM | 31.8 µM | –
37 | COc1ccc2c(c1)O/C(=C\c1ccc(O)cc1)C2=O | – | > 100 µM | > 100 µM | –
38 | Cn1c(=O)c2c(ncn2C)n(C)c1=O [CAFFEINE] | – | – | – | Retention_time [4]: 3.2 min
39 | COc1cc(/C=C2\Oc3cc(OCCN4CCCCC4)ccc3C2=O)cc(OC)c1OC | 14.6 | 0.422 µM | 6.15 µM | Drug metabolism (Liver microsome [7]): metabolite_detected; Retention_time: 3.7 min; Drug metabolism (Liver microsome [8]): metabolite_detected; half-life at 2 µM [5]: 43.8 min; remaining at 0.5 h, 2 µM [6]: 61.9%; Papp (in vitro): 21.3 ×10⁻⁶ cm/s
40 | CCN(CC)C(=O)Oc1ccc2c(c1)O/C(=C\c1ccc(N(C)C)cc1)C2=O | – | > 100 µM | > 100 µM | –
41 | COc1ccc(/C=C2\Oc3cc(OCCN4CCCCC4)ccc3C2=O)cc1 | 8.13 | 0.845 µM | 6.87 µM | remaining at 10 min, 2 µM [1]: 53.6%; half-life at 2 µM [2]: 11.2 min; Retention_time: 4.5 min; Papp (in vitro): 20 ×10⁻⁶ cm/s
42 | COc1ccc(/C=C2\Oc3cc(OCCN4CCCC4)ccc3C2=O)cc1 | 6.1 | 1.18 µM | 7.19 µM | –
43 | CCN(CC)C(=O)Oc1ccc2c(c1)O/C(=C\c1ccc(OCCCN(C)C)cc1)C2=O | 1.85 | 3.29 µM | 6.1 µM | –
44 | COc1ccc2c(c1)O/C(=C\c1ccc(OCCN(C)C)cc1Cl)C2=O | 1.93 | 12.4 µM | 23.9 µM | –
45 | COc1ccc2c(c1)O/C(=C\c1ccc(OCCN3CCCCC3)cc1)C2=O | 25.5 | 0.348 µM | 8.87 µM | remaining at 10 min, 2 µM [1]: 52.1%; half-life at 2 µM [2]: 10.9 min; Retention_time: 4.5 min; Papp (in vitro): 20 ×10⁻⁶ cm/s
